Compound activity: PubChem, Johns Hopkins Ion Channel Center
The list is not random: actives were taken first. Their share in the collection is about 3.5%.
MrgX1 allo act: human MrgX1 positive allosteric modulation, primary screen; B-score at 10 µM; AID 588675; MrgX1-HEK293, Fluo-4 calcium flux, FDSS; active compounds read high; Q96LB2; 310,000 compounds, 0.63% hits;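 active means plate-corrected calcium response at least 3 library SD above typical, normal starting fluorescence, not activating the receptor alone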;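 further: compound read alongside a low EC10 to EC30 dose of BAM8-22 agonist; peak minus trough fluorescence over baseline measured at the second addition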
Target sequence (Q96LB2 whole entry, looked up): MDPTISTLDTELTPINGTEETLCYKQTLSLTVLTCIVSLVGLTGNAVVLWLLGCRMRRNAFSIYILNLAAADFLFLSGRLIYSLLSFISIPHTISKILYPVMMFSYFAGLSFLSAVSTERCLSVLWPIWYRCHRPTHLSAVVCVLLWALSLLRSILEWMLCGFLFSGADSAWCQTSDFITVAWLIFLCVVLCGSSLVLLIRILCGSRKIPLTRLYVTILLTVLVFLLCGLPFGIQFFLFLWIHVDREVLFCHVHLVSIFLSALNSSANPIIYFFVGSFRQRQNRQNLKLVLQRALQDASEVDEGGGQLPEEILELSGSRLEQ
MrgX1 antagonist: antagonists of human MrgX1 receptor. Q96LB2. MRGX1-HEK293 calcium flux, Fluo-4, BAM8-22 antagonism; active compounds read low. B-score at 10 µM. 310,000 compounds, 1.3% hits. AID 588676;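 active means calcium-response B-score plate-corrected more than 3 library SD below zero, starting fluorescence within 5 deviations, no agonist response on first addition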;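 further: peak minus trough fluorescence over baseline after final BAM8-22 challenge near maximal dose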
RGS4 pot: RGS4 potentiation or activation | HEK293 M3R/inducible RGS4, carbachol calcium flux Fluo4; active compounds read low | B-score at 10 µM | 310,000 compounds, 0.92% hits | AID 463111;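 active means B-score of the integrated calcium signal more than 4 SD below the library mean, with starting fluorescence not abnormally high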;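 further: negative B-score means reduced calcium response which marks RGS4 activation or potentiation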
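test system = M3R-expressing HEK293 line, RGS4 induced by doxycycline | probe or stimulus = carbachol at ECmax as muscarinic agonist stimulus | timing = dye loading 30 min 37 °C, buffer rest 30 min RT | signal = calcium dye Fluo4 fluorescence | evaluation = B score from integrated fluorescence ratio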
MrgX1 ag: human MrgX1 receptor agonism, primary screen; MrgX1-HEK293 cells, Fluo-4 calcium fluorescence, agonist mode; active compounds read high; B-score at 10 µM; 310,000 compounds, 0.44% hits;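 active means calcium response B-score plate-corrected fluorescence ratio at least 3 library SD, with starting fluorescence B-score inside 5 SD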
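Assay system: MrgX1-expressing HEK293 cells / Amount: fifteen thousand cells per well / Doses: test compound in the initial addition of three / Timing: cells plated overnight, dye loaded 0.5 h 37 °C, 0.5 h room temperature / Technique: kinetic calcium dye fluorescence, Fluo-4 NW / Control set: positive and negative controls per plate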
RGS4 block: inhibitors of human RGS4 | HEK293 M3R/RGS4 inducible, Fluo-4 calcium flux; active compounds read high; triggered by carbachol at its EC20 | B-score at 10 µM | 310,000 compounds, 0.45% hits | AID 463165;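 active means B-score, a plate-corrected calcium signal, over three deviations above library mean, with baseline fluorescence within five deviations of library mean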;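 further: RGS4 expression induced by doxycycline in cells with stable M3 receptor; B-score is computed from the integrated fluorescence ratio over baseline after carbachol; higher B-score means a larger calcium signal and so more RGS4 inhibition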
Target sequence (P49798 whole entry, looked up): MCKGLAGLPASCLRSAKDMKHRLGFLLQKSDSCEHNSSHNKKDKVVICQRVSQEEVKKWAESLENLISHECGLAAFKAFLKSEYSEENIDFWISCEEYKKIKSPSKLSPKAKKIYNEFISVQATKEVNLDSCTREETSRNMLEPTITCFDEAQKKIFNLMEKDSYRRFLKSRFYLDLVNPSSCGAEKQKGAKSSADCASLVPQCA
Numbers without * were called inactive; i = inactive; x = no result shown.

SMILES	MrgX1 allo act	MrgX1 antagonist	RGS4 pot	MrgX1 ag	RGS4 block
O=C(/C=C/c1ccccc1Cl)c1cccnc1	i	i	i	28*	i
O=C1CC(c2ccc(Cl)c([N+](=O)[O-])c2)c2ccc3ccccc3c2N1 (stereo not given)	i	-7.5*	i	i	i
CCOc1ccc(CCNC(=O)C2CCN(S(=O)(=O)N3CCC(C)CC3)CC2)cc1OCC	i	i	i	i	i
Fc1cnc(N/N=C/c2ccc(-c3ccc(Br)cc3)o2)nc1N1CCOCC1	i	i	-7.8*	i	i
CCCCCCCCCCCCCCCC[N+](C)(C)CC	i	-5.3*	i	i	i
Cc1ccc(S(=O)(=O)/N=C2/NC(=O)/C(=C/c3cc([N+](=O)[O-])ccc3O)S2)cc1	i	i	-7.8*	i	i
O=C(CCC(=O)OCC(=O)c1ccc([N+](=O)[O-])cc1)Nc1ccccc1Cl	i	-5.5*	i	i	i
Cc1ccc(C(=O)N2CCC(C)CC2)cc1NC1=NC2CS(=O)(=O)CC2S1 (stereo not given)	i	i	i	i	i
CCOc1cnc(-c2ccc(Cl)cc2)o1	i	i	i	i	i
Cc1c(O)ccc2cc(S(=O)(=O)c3ccccc3)c(=O)oc12	i	i	-7.8*	i	i
CCOc1ccc(CN2CCC(C(=O)N3CCN(c4ccccc4F)CC3)CC2)cc1OC	i	i	i	i	i
CC(C)c1ccc(/C=C2\CC/C(=C\C=N\N(C)C)C2=O)cc1	i	i	i	i	i
CCCOc1c(Cl)cc(C(=O)Nc2ccc3c(c2)OCO3)cc1OCC	i	i	i	i	i
COc1ccc(OC)c(NC(=O)c2c(NC(=O)CCC(=O)O)sc3c2CCCCC3)c1	7*	i	i	i	i
COCCNC(=O)c1ccc(N2CC3CC(C2)c2cccc(=O)n2C3)c(NC(=O)c2ccc(Br)o2)c1 (stereo not given)	i	i	i	i	i
O=C(CSc1nc2ccccc2c(=O)n1-c1ccc(OC(F)F)cc1)NCc1cccs1	i	i	i	i	i
COc1ccc(CN(C(=O)CSc2nnc(-c3ccccc3F)o2)c2ccc(F)cc2)cc1	i	i	-7.8*	i	i
Cc1noc(C)c1COc1ccccc1C(=O)NC1CCC(C)CC1 (stereo not given)	i	i	i	i	i
CCOc1ccc(NC(=O)CSc2nnc(-c3ccncc3)n2CC2CCCO2)cc1 (stereo not given)	i	-6.7*	i	i	i
CN(C)/C=C1/C(=O)N(c2ccc([N+](=O)[O-])cc2)N=C1c1ccccc1	i	i	i	35*	i
CS(=O)(=O)N1CC2CCCN2c2ccc(C(F)(F)F)cc21 (stereo not given)	i	i	i	i	i
O=C(C1CCC(CNc2c(N3CCCCC3)c(=O)c2=O)CC1)N1CCN(c2ccccn2)CC1 (stereo not given)	i	i	i	i	i
Brc1ccc(/C=N/Nc2ccc3ccccc3n2)cc1	i	i	i	i	i
CC(=O)N1N=C(c2ccc(C)c([N+](=O)[O-])c2)OC1(C)C	i	i	i	i	i
CCOc1ccc(NC(=O)c2ccco2)c([N+](=O)[O-])c1	i	i	i	i	i
SMILES	MrgX1 allo act	MrgX1 antagonist	RGS4 pot	MrgX1 ag	RGS4 block
N=c1c2c(-c3ccccc3)c(-c3ccccc3)n(Cc3ccccc3)c2ncn1CCCn1ccnc1	i	i	i	i	i
Oc1ccccc1/C=N/n1cnn(Cc2ccccc2Cl)c1=S	i	-6.1*	i	i	i
N=c1n(N)c2ccccc2n1CC(=O)c1ccc(Br)cc1	i	i	i	i	i
Cn1c(N2CCN(C(=O)Nc3ccc(F)cc3)CC2)nc2ccccc21	i	i	i	i	i
CSc1sccc1/C=C(/C#N)C(=O)c1ccco1	i	i	i	37*	i
CCN(CC)CCNC(=O)c1ccc(NC(=O)Cc2cccc3ccccc23)cc1	i	i	-7.5*	i	i
CCCCCCCCC/C(=N\O)c1ccccn1	i	i	-10*	i	i
CCN(CC)CCSc1nc2ccccc2n1Cc1ccccc1	i	i	-9.1*	i	i
O=C1NN(c2ccccc2)C(=O)/C1=C/c1cccs1	i	i	i	43*	i
O=C(Cn1nc(CNc2ccc(Cl)cc2)[n+]2c1CCCCC2)c1ccccc1	i	i	i	i	i
CC(C)(C)c1ccc(/C=C/C(=O)Nc2nncs2)cc1	i	-4.8*	i	i	i
COc1ccc(C(=O)COC(=O)CCS(=O)(=O)c2ccc(C)cc2)c(OC)c1	i	i	i	i	i
CC1CCCN(C(=O)CSc2cnc3ccccc3n2)C1 (stereo not given)	i	i	i	i	i
Cc1nn(-c2ccccc2)c2c1C(c1ccc([N+](=O)[O-])cc1)N1C(=N2)C(=O)Nc2ccccc21 (stereo not given)	i	i	-9*	i	i
O=C1c2cccc3c([N+](=O)[O-])ccc(c23)C(=O)N1O	i	-8.6*	i	i	i
C#CCSc1nnc(-c2ccc(O)cc2)o1	i	-7.6*	i	i	i
Cc1ccc(C(=O)OCC(=O)N(C)C2CCS(=O)(=O)C2)cc1S(=O)(=O)N1CCCCC1 (stereo not given)	i	i	i	i	i
O=c1c2ccccc2c(/C=N/NS(=O)(=O)c2ccccc2)c(O)n1-c1ccccn1	i	i	i	52*	i
CCOC(=O)c1cc(-c2ccc(/C=C3/C(=O)N(c4ccc(C(=O)O)cc4)N=C3C)o2)ccc1Cl	i	i	-7.3*	i	i
COc1cccc(NC(=O)c2nc3ncccn3n2)c1	i	i	i	i	i
Cn1c(=O)c(=O)n(C)c2cc(N3CCOCC3)c(NS(=O)(=O)c3ccc([N+](=O)[O-])cc3)cc21	14*	i	i	i	i
COc1ccc(-c2c[n+]3c(n2-c2ccccc2)SCC3)cc1	i	i	-8.5*	i	i
O=C1Nc2ccc([N+](=O)[O-])cc2OC1CCN1CCCC1 (stereo not given)	12*	i	i	i	i
O=C(CSc1nc2ccccc2c(=O)n1-c1ccc(F)cc1F)c1c[nH]c2ccccc12	i	-5.1*	i	i	i
O=C(c1ccc(Cl)nc1)N1CCN(S(=O)(=O)c2ccccc2)CC1	i	i	i	i	i
Cc1c(Br)c([N+](=O)[O-])nn1CC(=O)c1ccccc1	i	i	i	i	i
COc1ccc(Cl)cc1/C=C(\C#N)C(N)=O	i	i	i	30*	i
COC(=O)C1=C(C)OC(N)=C(C#N)C1c1cc2cccc(C)c2nc1Cl (stereo not given)	i	i	i	i	i
